Assay results from ChEMBL document CHEMBL4196238, “Synthesis and Antiviral Evaluation of Carbocyclic Nucleoside Analogs of Nucleoside Reverse Transcriptase Translocation Inhibitor MK-8591 (4'-Ethynyl-2-fluoro-2'-deoxyadenosine)” (J Med Chem, 2018).

Legend:
[1] = target: Human immunodeficiency virus type 1 reverse transcriptase (Human immunodeficiency virus 1, UniProt Q72547); assay: Inhibition of full-length wild-type HIV1 reverse transcriptase expressed in Escherichia coli BL21(DE3) pre-incubated for 30 mins before addition of template/primer substrate and measured after 90 mins
[2] = test system: Human immunodeficiency virus 1; assay: Antiviral activity against HIV1 infected in human PBMC incubated for 24 hrs in presence of 10% NHS by GFP based single cycle HIV replication assay; format: functional, organism-based; details: Human immunodeficiency virus 1, PBMC
Procedure, shortened: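 Human PBMCs infected with wild-type HIV-1 were tested in a single-cycle HIV replication assay containing 10% normal human serum (NHS), and IC50 values were determined.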

[3] = Cytotoxicity in human MT4 cells expressing GFP assessed as reduction in cell viability incubated for 48 hrs by cell-titer-Glo luminescent cell viability assay; format: cell-based
Procedure, shortened: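 CC50 values were determined in the MT4 cell line under 10% NHS conditions.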

[4] = AUC (0 to infinity) in Sprague-Dawley rat at 1 mg/kg, iv; format: ADME, organism-based; parameters: dose 1 mg/kg, time infinity, route intravenous; details: in vivo
Procedure, shortened: (§1)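 Male Sprague–Dawley rats were dosed intravenously at 1 mg/kg or orally at 2 mg/kg, and pharmacokinetic parameters were derived from plasma data for each route.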

[5] = AUC (0 to infinity) in Sprague-Dawley rat at 2 mg/kg, po; format: ADME, organism-based; parameters: dose 2 mg/kg, time infinity, route oral; details: in vivo; procedure, shortened: as §1
[6] = Clearance in Sprague-Dawley rat at 1 mg/kg, iv; format: ADME, organism-based; details: in vivo; procedure, shortened: as §1
[7] = Half life in Sprague-Dawley rat at 1 mg/kg, iv; format: ADME, organism-based; details: in vivo; procedure, shortened: as §1
[8] = Oral bioavailability in Sprague-Dawley rat at 2 mg/kg; format: ADME, organism-based; details: in vivo; procedure, shortened: as §1
[9] = AUC (0 to infinity) in Sprague-Dawley rat at 5 mg/kg, po; format: ADME, organism-based; parameters: dose 5 mg/kg, time infinity, route oral; details: in vivo
[10] = Oral bioavailability in Sprague-Dawley rat at 5 mg/kg; format: ADME, organism-based; details: in vivo
[11] = Half life in human CD4+ CEM cells at 0.1 to 10 uM by HPLC method; format: ADME, cell-based, CCRF-CEM

IC50 [2] | SMILES | IC50 [1] | CC50 at 48 h [3] | other results
0.171 µM | Nc1ccn([C@@H]2CS[C@H](CO)O2)c(=O)n1 [LAMIVUDINE] | – | > 42 µM | –
0.024 µM | C#C[C@]1(CO)C[C@@H](n2cnc3c(=O)[nH]c(N)nc32)C[C@@H]1O | – | > 42 µM | AUC(0-inf) [4]: 1.82 µM·h; AUC(0-inf) [5]: 3.3 µM·h; clearance [6]: 32.4 mL/min/kg; half-life [7]: 9.8 h; bioavailability [8]: 91%
0.00021 µM | C#C[C@]1(CO)O[C@@H](n2cnc3c(N)nc(F)nc32)C[C@@H]1O [ISLATRAVIR] | – | > 4.2 µM | AUC(0-inf) [4]: 0.78 µM·h; AUC(0-inf) [9]: 5 µM·h; clearance [6]: 72 mL/min/kg; half-life [7]: 0.7 h; bioavailability [10]: > 100%
> 2.1 µM | C#C[C@@]1(CO)C[C@H](n2cnc3c(=O)[nH]c(N)nc32)C[C@H]1O | – | > 42 µM | –

More lines, now with the values behind:

SMILES | IC50 [2] | IC50 [1] | CC50 at 48 h [3] | other results
C#CC1(COP(=O)(O)OP(=O)(O)OP(=O)(O)O)CC(n2cc(C)c(=O)[nH]c2=O)CC1O (racemic) | – | 0.114 µM | – | –
C#CC1(CO)CC(n2cc(C)c(=O)[nH]c2=O)CC1O (racemic) | > 2.1 µM | – | > 42 µM | –
Cc1cn(C2CC(O)C(C#N)(CO)C2)c(=O)[nH]c1=O (racemic) | > 2.1 µM | – | > 42 µM | –
C#CC1(CO)CC(n2cnc3c(=O)[nH]c(N)nc32)CC1O (racemic) | 0.033 µM | – | > 42 µM | –
Nc1ccn([C@@H]2CS[C@H](COP(=O)(O)OP(=O)(O)OP(=O)(O)O)O2)c(=O)n1 [LAMIVUDINE TRIPHOSPHATE] | – | 0.015 µM | – | –
C#CC1(COP(=O)(O)OP(=O)(O)OP(=O)(O)O)CC(n2cnc3c(N)nc(F)nc32)CC1O (racemic) | – | 3.46 µM | – | –
C#C[C@]1(CO[P@@](=O)(N[C@@H](C)C(=O)OC(C)C)Oc2ccccc2)C[C@@H](n2cnc3c(OCC)nc(N)nc32)C[C@@H]1O | 0.003 µM | – | > 42 µM | –
C#CC1(COP(=O)(O)OP(=O)(O)OP(=O)(O)O)CC(n2cnc3c(=O)[nH]c(N)nc32)CC1O (racemic) | – | 0.324 µM | – | –
C#CC1(CO)CC(n2cnc3c(N)nc(Cl)nc32)CC1O (racemic) | 0.232 µM | – | > 42 µM | –
C#C[C@@]1(CO[P@@](=O)(N[C@@H](C)C(=O)OC(C)C)Oc2ccccc2)C[C@H](n2cnc3c(OCC)nc(N)nc32)C[C@H]1O | 0.382 µM | – | > 4.2 µM | –
N#CC1(CO)CC(n2cnc3c(=O)[nH]c(N)nc32)CC1O (racemic) | 1.15 µM | – | > 42 µM | –
N#CC1(CO)CC(n2cnc3c(N)nc(F)nc32)CC1O (racemic) | > 2.1 µM | – | > 42 µM | –
N#CC1(COP(=O)(O)OP(=O)(O)OP(=O)(O)O)CC(n2cnc3c(=O)[nH]c(N)nc32)CC1O (racemic) | – | 0.444 µM | – | –
C#CC1(CO)CC(n2cnc3c(N)nc(F)nc32)CC1O (racemic) | 0.201 µM | – | > 42 µM | –
Cc1cn(C2CC(O)C(C#N)(COP(=O)(O)OP(=O)(O)OP(=O)(O)O)C2)c(=O)[nH]c1=O (racemic) | – | 0.523 µM | – | –
C#C[C@]1(COP(=O)(O)OP(=O)(O)OP(=O)(O)O)O[C@@H](n2cnc3c(N)nc(F)nc32)C[C@@H]1O | – | – | – | half-life at up to 10 µM [11]: > 120 h
C#CC1(COP(=O)(O)OP(=O)(O)OP(=O)(O)O)CC(n2cnc3c(N)nc(Cl)nc32)CC1O (racemic) | – | 20.2 µM | – | –
